Data on two compounds can be found in ChEMBL document CHEMBL1132694, “Discovery and structure-activity relationships of imidazole-containing tetrahydrobenzodiazepine inhibitors of farnesyltransferase” (J Med Chem, 1999).

The test system of assay [1] is Mus musculus. Nature of the assay: In vivo antitumor activity against Rat-1 tumors in mice at 30 mg/kg. Type of assay: functional. In short, it runs like this: (§1)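 Female athymic Balb/c-background mice (18-22 g) were implanted ip with 1 × 10^6 in vitro-propagated H-Ras-transformed Rat-1 fibroblasts. Dosing was ip, once daily for 7 days from day 1, with compound in 10% ethanol/sterile water given within 1 h of dissolution. Groups were typically 6 treated and 8 control mice. Read-out was median survival as %T/C, with ≥125% counted active (Gehan's generalized Wilcoxon test).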

Assay [2] addresses T1, Protein farnesyltransferase (Homo sapiens, UniProt P49354+P49356). Nature of the assay: Phenotypic reversion of H-Ras transformed NIH3T3 cells at 5 uM. The note with it: Mus musculus. Type of assay: functional, cell-based.
For assay [3], the system named is Mus musculus. Kind of assay: In vivo antitumor activity against Rat-1 tumors in mice at 10 mg/kg. Type of assay: functional. The method in brief: as §1
The test system of a further assay is Rat1. Nature of the assay: Inhibition of anchorage independent growth of H-Ras transformed Rat-1 cells. Type of assay: functional, cell-based.
Assay [4] addresses T1, Protein farnesyltransferase. Nature of the assay: Phenotypic reversion of H-Ras transformed NIH3T3 cells at 1.25 uM. Type of assay: functional, cell-based. The note with it: Mus musculus.
For assay [5] the target is unchanged. Kind of assay: Phenotypic reversion of H-Ras transformed NIH3T3 cells at 1.25/5 uM. Type of assay: functional, cell-based. The note with it: Mus musculus.
The target is the same in assay [6]. Kind of assay: Inhibition of human purified recombinant farnesyltransferase (hFT) at 15 uM. The assay is classed as protein-complex assay.

As usually defined, the T/C is the result in the treated group divided by that in the control group, in per cent. Usually EC50 stands for the concentration at which the effect is half-maximal. A lower EC50 goes with higher potency in that assay. On to `O=C(c1cccc2ccccc12)N1CCN(Cc2c[nH]cn2)c2ccc(-c3ccccc3)cc2C1`, for which the T/C stood at 96% in the assay on Mus musculus [1] and 136% in the assay on Mus musculus [3]. The Reversion activity in assay [2] stood at 90%; in assay [4], 0%. In the assay with Rat1, this compound yielded a concentration for a half-maximal effect (EC50) of 1600 nM.
A word on the inhibition: it is the drop in the measured response relative to a control, in per cent. `O=C(OCc1ccccc1)N1CCN(Cc2c[nH]cn2)c2ccc(-c3ccccc3)cc2C1`: the Reversion activity in assay [2] and in assay [5] was 0% throughout. Also, the inhibition in assay [6] worked out at 55%.
